The source made the active and inactive calls. The calls are words filed in the database; no cut-off is given here.
Experiments:
Cannabinoid receptor 2 [1] = biological target: T1, Cannabinoid receptor 2 (Homo sapiens, UniProt P34972); assay: Displacement of [3H]CP55940 from recombinant human CB2R expressed in HEK293 cell membranes at 10 uM incubated for 90 mins relative to control
Cannabinoid receptor 1 [2] = biological target: T2, Cannabinoid receptor 1 (Homo sapiens, UniProt P21554); assay: Agonist activity at N-terminal Flag epitope tagged CB1 (unknown origin) expressed in HTLA cells assessed as increase of beta-arrestin recruitment by Tango assay; type: cell-based
Summary of the method: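 HTLA cells transfected overnight with GPCR Tango constructs, plated at 15,000 cells/well in DMEM with 1% dFBS and allowed to recover at least 6 h. Compounds in Tango buffer (20 mM HEPES, 1x HBSS, pH 7.40) added overnight, full concentration-response up to 30 µM against CP-55,940 as reference agonist. BrightGlo reagent added for 20 min at room temperature in the dark, then luminescence read.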

Cannabinoid receptor 1 [3] = biological target: T2, Cannabinoid receptor 1; assay: Displacement of [3H]CP55940 from recombinant human CB1R expressed in HEK293 cell membranes at 10 uM incubated for 90 mins relative to control
Cannabinoid receptor 2 [4] = biological target: T1, Cannabinoid receptor 2; assay: Agonist activity at N-terminal Flag epitope tagged CB2 (unknown origin) expressed in HTLA cells assessed as increase of beta-arrestin recruitment by Tango assay; type: cell-based
Summary of the method: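 β-arrestin Tango assay: HTLA cells transfected overnight with GPCR tango constructs, plated at 15,000 cells/well in DMEM with 1% dFBS, recovered ≥6 h. Drugs in Tango buffer (20 mM HEPES, 1x HBSS, pH 7.40) added overnight, full concentration-response (maximum 30 µM). BrightGlo reagent, 20 min room temperature in dark, luminescence read.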

Cannabinoid receptor 1 [5] = biological target: T2, Cannabinoid receptor 1; assay: Antagonist activity at N-terminal Flag epitope tagged CB1 (unknown origin) expressed in HTLA cells assessed as decrease in CP55940-induced beta-arrestin recruitment pretreated with non-selective cannabinoid receptor agonist CP55940 for 30 mins and measured after 20 mins by Tango assay; type: cell-based
Cannabinoid receptor 2 [6] = biological target: T1, Cannabinoid receptor 2; assay: Antagonist activity at N-terminal Flag epitope tagged CB2 (unknown origin) expressed in HTLA cells assessed as decrease in CP55940-induced beta-arrestin recruitment pretreated with non-selective cannabinoid receptor agonist CP55940 for 30 mins and measured after 20 mins by Tango assay; type: cell-based
Homo sapiens = organism: Homo sapiens; assay: Selectivity index, ratio of Ki for recombinant human CB1R expressed in HEK293 cell membranes to Ki for recombinant human CB2R expressed in HEK293 cell membranes; type: cell-based
Cannabinoid receptor 2 [7] = biological target: T1, Cannabinoid receptor 2; assay: Agonist activity at recombinant human CB2R expressed in CHOK1 cells assessed as inhibition of NKH477-stimulated intracellular cAMP levels after 30 mins by chemiluminescent detection based cAMP Hunter assay; type: functional, cell-based
Summary of the method: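 CHO-K1 cells overexpressing human CB2R, plated 30,000 cells/well, overnight 37 °C, 5% CO2. Compound dose-responses incubated 30 min at 37 °C with NKH-477 (25 µM) to stimulate adenylate cyclase. Enzyme fragment complementation chemiluminescence read. Normalised to NKH-477 alone as 100%; mean ± SEM of three independent experiments in triplicate.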

T1 sequence (P34972 whole entry): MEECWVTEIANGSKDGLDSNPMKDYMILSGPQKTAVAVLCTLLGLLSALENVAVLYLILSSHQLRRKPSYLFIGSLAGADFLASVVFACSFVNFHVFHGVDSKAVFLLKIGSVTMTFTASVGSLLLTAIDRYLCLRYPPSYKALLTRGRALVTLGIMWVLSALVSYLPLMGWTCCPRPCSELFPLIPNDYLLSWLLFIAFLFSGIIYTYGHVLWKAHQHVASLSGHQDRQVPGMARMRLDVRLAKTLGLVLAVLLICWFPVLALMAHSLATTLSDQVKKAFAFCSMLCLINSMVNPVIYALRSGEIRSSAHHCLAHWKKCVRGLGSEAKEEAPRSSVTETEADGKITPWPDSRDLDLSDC
T2 sequence (P21554 whole entry): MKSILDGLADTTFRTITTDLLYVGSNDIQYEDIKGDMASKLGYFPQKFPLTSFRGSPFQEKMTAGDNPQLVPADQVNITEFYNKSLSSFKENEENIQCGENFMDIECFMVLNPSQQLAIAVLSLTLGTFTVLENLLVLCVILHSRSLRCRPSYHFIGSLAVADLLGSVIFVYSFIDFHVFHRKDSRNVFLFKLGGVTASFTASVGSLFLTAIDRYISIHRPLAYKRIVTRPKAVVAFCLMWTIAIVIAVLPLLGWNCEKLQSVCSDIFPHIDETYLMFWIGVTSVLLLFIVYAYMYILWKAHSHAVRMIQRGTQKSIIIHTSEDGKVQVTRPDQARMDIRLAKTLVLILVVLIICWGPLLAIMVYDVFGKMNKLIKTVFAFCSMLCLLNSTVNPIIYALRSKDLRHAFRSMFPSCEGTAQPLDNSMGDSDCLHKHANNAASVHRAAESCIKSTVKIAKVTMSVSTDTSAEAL

Compound	Activity (Cannabinoid receptor 2 [1])	EC50 (Cannabinoid receptor 1 [2]) [µM]	Activity (Cannabinoid receptor 1 [3])	EC50 (Cannabinoid receptor 2 [4]) [µM]	EC50 (Cannabinoid receptor 1 [5]) [µM]	EC50 (Cannabinoid receptor 2 [6]) [µM]	Ratio Ki (Homo sapiens)	EC50 (Cannabinoid receptor 2 [7]) [µM]
O=C(Nc1ccc2ccccc2c1)c1nc2ccccc2s1	Active	> 30	Active	> 30	> 30	> 30	–	–
O=C(Nc1nc2ccccc2s1)c1cccc2ccccc12	Active	> 30	Active	> 30	> 30	> 30	> 7	–
O=C(NCC1CCCCC1)c1nc2ccccc2s1	Active	> 30	Active	> 30	> 30	> 30	> 7	–
O=C(NCc1ccccc1)c1nc2ccccc2s1	Active	> 30	Active	> 30	> 30	> 30	–	–
Cc1nc(-c2ccccc2)sc1C(=O)NC1CCCC1	Active	> 30	Active	> 30	> 30	> 30	–	–
Cc1nc(C)c(C(=O)NC2CCCc3ccccc32)s1 (stereo not drawn)	Active	> 30	Active	> 30	1.17	0.437	–	–
CCCCCn1/c(=N/C(=O)c2ccc(C(F)(F)F)cc2)sc2ccccc21	Active	> 30	Active	2.51	> 30	> 30	393	–
Cc1ccc(Cn2nc(C(=O)N[C@@H]3C(C)(C)[C@@H]4CC[C@@]3(C)C4)cc2-c2ccc(Cl)c(C)c2)cc1	–	–	Active	–	–	–	–	–
Cc1nc(C)c(C(=O)NCc2ccccc2)s1	Active	> 30	Active	> 30	> 30	> 30	–	–
Cc1nc(-c2ccccc2)sc1C(=O)NCc1ccccc1Cl	Active	> 30	Active	> 30	> 30	> 30	–	–
CCCCCn1/c(=N/C(=O)c2cccc3ccccc23)sc2ccccc21	Active	0.126	Active	0.0129	> 30	> 30	22.2	0.068
Cc1nc(C)c(C(=O)NC23CC4CC(CC(C4)C2)C3)s1	Active	> 30	Active	> 30	> 30	> 30	> 6	–
Cc1nc(-c2ccccc2)sc1C(=O)NCc1ccccc1F	Active	> 30	Active	> 30	> 30	> 30	–	–
Cc1nc(-c2ccccc2)sc1C(=O)NC1CCCCC1	Active	> 30	Active	> 30	> 30	> 30	–	–
O=C(Nc1nc2ccccc2s1)c1ccc(C(F)(F)F)cc1	Active	> 30	Active	> 30	> 30	> 30	–	–
Cc1nc(-c2ccccc2)sc1C(=O)NCc1ccccc1	Active	> 30	Active	> 30	> 30	> 30	–	–

Compound	Activity (Cannabinoid receptor 2 [1])	EC50 (Cannabinoid receptor 1 [2]) [µM]	Activity (Cannabinoid receptor 1 [3])	EC50 (Cannabinoid receptor 2 [4]) [µM]	EC50 (Cannabinoid receptor 1 [5]) [µM]	EC50 (Cannabinoid receptor 2 [6]) [µM]	Ratio Ki (Homo sapiens)	EC50 (Cannabinoid receptor 2 [7]) [µM]
O=C(Nc1cccc2ccccc12)c1nc2ccccc2s1	Active	> 30	Active	> 30	> 30	> 30	–	–
CCCCCn1/c(=N\C(=O)C23CC4CC(CC(C4)C2)C3)sc2ccccc21	Active	1.62	Active	0.0263	> 30	> 30	120	0.057
Cc1nc(-c2ccccc2)sc1C(=O)NC1CCCc2ccccc21 (stereo not drawn)	Active	> 30	Active	> 30	> 30	> 30	> 4	–
Cc1nc(-c2ccccc2)sc1C(=O)NCC1CCCCC1	Active	> 30	Active	> 30	> 30	> 30	–	–
Cc1nc(-c2ccccc2)sc1C(=O)N1CCOCC1	Active	> 30	Active	> 30	> 30	> 30	> 3	–
O=C(NC12CC3CC(CC(C3)C1)C2)c1nc2ccccc2s1	Active	> 30	Active	> 30	> 30	> 30	> 121	–
Cc1nc(C(C)(C)C)sc1C(=O)NC12CC3CC(CC(C3)C1)C2	Active	> 30	Active	3.98	> 30	> 30	> 25	–
Cc1nc(-c2ccccc2)sc1C(=O)NC12CC3CC(CC(C3)C1)C2	Active	> 30	Active	> 30	> 30	> 30	> 22	–
O=C(NC1CCCc2ccccc21)c1nc2ccccc2s1 (stereo not drawn)	Active	> 30	Active	> 30	> 30	> 30	3	–
Cc1nc(-c2ccccc2)sc1C(=O)NC1CC1	Active	> 30	Active	> 30	> 30	> 30	–	–
O=C(Nc1nc2ccccc2s1)C12CC3CC(CC(C3)C1)C2	Active	> 30	Active	> 30	> 30	> 30	> 36	–
O=C(Nc1nc2ccccc2s1)c1cccc(C(F)(F)F)c1	Active	> 30	Active	> 30	> 30	> 30	–	–
CCCCCCNC(=O)c1sc(-c2ccccc2)nc1C	Active	> 30	Active	> 30	> 30	> 30	–	–
O=C(NCc1ccccc1Cl)c1nc2ccccc2s1	Active	> 30	Active	3.31	> 30	> 30	> 9	–
CCCCNC(=O)c1sc(-c2ccccc2)nc1C	Active	> 30	Active	> 30	> 30	> 30	–	–
Cc1nc(-c2ccccc2)sc1C(=O)NCc1ccc(F)cc1	Active	> 30	Active	> 30	> 30	> 30	–	–
